The values that follow come from ChEMBL document CHEMBL4373706, “Discovery of Inhibitors of Aurora/PLK Targets as Anticancer Agents” (J Med Chem, 2019).

Assay [1] has as its system HCT-116. Kind of assay: Antiproliferative activity against human HCT116 cells measured after 48 hrs by MTT assay. Type of assay: functional, cell-based. The method in brief: (§1)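 Cells were exposed to a range of compound concentrations for 48 h. MTT reagent was then added and absorbance read at 490 nm. Viability was normalized to vehicle control set as 100%, from n = 3 independent experiments, and IC50 was taken from the dose–response curves.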
(In general: Tetrazolium dyes change colour on reduction, which living cells bring about.)

Assay [2] deals with MCF7. Briefly: Antiproliferative activity against human MCF7 cells measured after 48 hrs by MTT assay. Type of assay: functional, cell-based. The method in brief: as §1
The subject of assay [3] is A549. Briefly: Antiproliferative activity against human A549 cells measured after 48 hrs by MTT assay. Type of assay: functional, cell-based. The method, boiled down: as §1
For assay [4], the system named is Calu-6. Briefly: Antiproliferative activity against human Calu6 cells measured after 48 hrs by MTT assay. Type of assay: functional, cell-based. The method in brief:
as §1

Assay [5] relates to HCT-116. Kind of assay: Inhibition of colony formation in human HCT116 cells at 10 uM incubated for 48 hrs followed by supplemented with fresh medium every 3 days for 2 weeks by crystal violet staining-based assay. Format: functional, cell-based.
In assay [6] the test system is HCT-116. Kind of assay: Induction of apoptosis in human HCT116 cells assessed as increase in apoptotic index at 1 to 10 uM measured after 48 hrs by Annexin V-FITC/propidium iodide staining-based flow cytometry. Format: functional, cell-based.
The subject of assay [7] is HCT-116. Kind of assay: Antitumor activity against human HCT116 cells xenografted in BALB/c mouse assessed as survival rate at 10 mg/kg, iv administered every 3 days for 60 days relative to control. Type of assay: functional. To be noted: HCT-116, iv. For orientation: In xenograft studies the graft and the host belong to different species.
For assay [8], the system named is HCT-116. Kind of assay: Antiproliferative activity against human HCT116 cells measured after 96 hrs by Brdu incorporation-based ELISA. Type of assay: functional, cell-based. The note with it: HCT-116, 96 h.

Broadly, the IC50 is the concentration that inhibits the measured activity by half. Read a low IC50 as inhibition by little substance.

The source made the active and inactive calls. The rule behind the calls is not given here.

Regarding `O=C(Nc1ccc2cc(C(=O)NC3CCCCC3)ccc2c1)c1ccc(F)cc1`, the outcome in assay [1], in assay [2], in assay [3] and in assay [4] was Active.

As for `CC[C@@H]1C(=O)N(C)c2cnc(Nc3ccc(C(=O)NC4CCN(C)CC4)cc3OC)nc2N1C1CCCC1`, in assay [5], the inhibition entry was “inactive”. The outcome in assay [6] was Active.

For the compound `O=c1[nH]cc(F)c(=O)[nH]1` [FLUOROURACIL], the survival at 10 mg/kg in assay [7] is 30%.

For `COc1cc(Nc2ncc3c(n2)-c2ccc(Cl)cc2C(c2c(F)cccc2OC)=NC3)ccc1C(=O)O` [ALISERTIB], half-maximal inhibition in assay [8] (IC50) required 32 µM. The inhibition entry in assay [5] is “inactive”. Further, the result in assay [6] was Active.

On to `COc1ccc(C(=O)Nc2ccc3cc(C(=O)NC4CC4)ccc3c2)cc1`, for which the result in assay [1], in assay [2], in assay [3] and in assay [4] was Active.
